Data on four compounds can be found in ChEMBL document CHEMBL4414560, “Goniolanceolatins A-H, Cytotoxic Bis-styryllactones from Goniothalamus lanceolatus” (J Nat Prod, 2019).

The structures appear in SMILES notation. Some results are limits rather than exact numbers.

Assay [1] concerns NCI-H1299. Kind of assay: Cytotoxicity against human NCI-H1299 cells assessed as reduction in cell viability incubated fpr 72 hrs by celltiter-glo luminescent cell viability assay. It counts as functional, cell-based. The settings on record: NCI-H1299, 72 h. In short, it runs like this: (§1)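 Lung cancer lines received as gifts from the National Cancer Institute, Selangor, Malaysia, incubated at 37 °C, 5% CO2. Cells plated for 24 h, then drug-exposed for 72 h. Luminescent CellTiter-Glo viability read-out. IC50 is the concentration killing 50% of cells, reported as mean ± S.D. from at least three independent experiments. Cisplatin-treated cells used for validation.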
A general note: Cellular ATP, detected with luciferase, serves as a proxy for viable cell number.

The subject of assay [2] is HCT-116. Kind of assay: Cytotoxicity against human HCT116 cells assessed as reduction in cell viability incubated fpr 72 hrs by celltiter-glo luminescent cell viability assay. The conditions noted are these: HCT-116, 72 h. It counts as functional, cell-based. In short, it runs like this:
(§2)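 Cell lines from ATCC, grown in RPMI-1640 with 10% FBS, 100 IU/mL penicillin and 100 μg/mL streptomycin at 37 °C, 5% CO2. Seeded for 24 h, then exposed to compound for 72 h. Viability read by CellTiter-Glo luminescence. IC50 is the concentration killing 50% of cells, reported as mean ± S.D. of at least three independent experiments. Cisplatin-treated cells served for validation.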

Assay [3] has as its system Caco-2. Kind of assay: Cytotoxicity against human Caco2 cells assessed as reduction in cell viability incubated fpr 72 hrs by celltiter-glo luminescent cell viability assay. It counts as functional, cell-based. The conditions noted are these: Caco-2, 72 h. A digest of the protocol: as §2
Assay [4] concerns HCC 2998. Briefly: Cytotoxicity against human HCC2998 cells assessed as reduction in cell viability incubated fpr 72 hrs by celltiter-glo luminescent cell viability assay. It counts as functional, cell-based. The conditions noted are these: HCC 2998, 72 h. In short, it runs like this: as §2
The subject of assay [5] is CCD-841CoN. Briefly: Cytotoxicity against human CCD-841-CoN cells assessed as reduction in cell viability incubated fpr 72 hrs by celltiter-glo luminescent cell viability assay. It counts as cell-based. In short, it runs like this: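 Noncancerous colorectal CCD 841 CoN cells kept in DMEM with 20% FBS, 100 IU/mL penicillin and 100 μg/mL streptomycin at 37 °C, 5% CO2. Plated 24 h, then treated 72 h. Viability by CellTiter-Glo luminescence. IC50 is the 50%-kill concentration, given as mean ± S.D. from at least three independent experiments. Cisplatin used for validation.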

The test system of assay [6] is MRC5. Briefly: Cytotoxicity against human MRC5 cells assessed as reduction in cell viability incubated fpr 72 hrs by celltiter-glo luminescent cell viability assay. It counts as cell-based. The conditions noted are these: MRC5, 72 h. In short, it runs like this: as §2
For assay [7], the system named is A549. Kind of assay: Cytotoxicity against human A549 cells assessed as reduction in cell viability incubated fpr 72 hrs by celltiter-glo luminescent cell viability assay. It counts as functional, cell-based. The settings on record: A549, 72 h. In short, it runs like this:
as §2

Assay [8] has as its system NCI-H23. Briefly: Cytotoxicity against human NCI-H23 cells assessed as reduction in cell viability incubated fpr 72 hrs by celltiter-glo luminescent cell viability assay. It counts as functional, cell-based. The settings on record: NCI-H23, 72 h. A digest of the protocol:
as §1

The test system of assay [9] is Calu-1. Kind of assay: Cytotoxicity against human Calu1 cells assessed as reduction in cell viability incubated fpr 72 hrs by celltiter-glo luminescent cell viability assay. The settings on record: Calu-1, 72 h. It counts as functional, cell-based. A digest of the protocol: as §2
Assay [10] has as its system SW48. Kind of assay: Cytotoxicity against human SW48 cells assessed as reduction in cell viability incubated fpr 72 hrs by celltiter-glo luminescent cell viability assay. It counts as functional, cell-based. The settings on record: SW48, 72 h. A digest of the protocol: as §2

As usually defined, the IC50 is the concentration at which inhibition is half-maximal. For the compound `CC(=O)O[C@@H](c1ccccc1)[C@@H](O[C@@H]1[C@@H]2C[C@@H](CC(=O)O2)O[C@H]1c1ccccc1)[C@@H]1CC=CC(=O)O1`, the IC50 in assay [1] is greater than 10 µM; in assay [2] it was 9.5 µM; in assay [3] it was greater than 10 µM; in [4], greater than 10 µM; in assay [5], greater than 100 µM; in assay [6] it was greater than 100 µM. The half-maximal inhibitory concentration (IC50) in assay [7] is greater than 10 µM; in [8], 9.3 µM; in assay [9], greater than 10 µM; in [10], greater than 10 µM.
On to `O=C1C=CC[C@@H]([C@H](O)[C@H](O[C@@H](c2ccccc2)[C@@H](O)[C@@H]2CC=CC(=O)O2)c2ccccc2)O1`, for which the IC50 in assay [1] was 7.1 µM; in [2] it was 5.9 µM; in assay [3], greater than 10 µM; in assay [4], 2.9 µM; in assay [5] it was greater than 100 µM; in assay [6], greater than 100 µM. The IC50 in [7] stood at 7.8 µM; in assay [8], 3.2 µM; in assay [9], 5.4 µM; in assay [10] it was 4.1 µM.
As to `O=C1C=CC[C@@H]([C@H](O)[C@@H](O[C@H]([C@@H]2CC=CC(=O)O2)[C@@H](O)c2ccccc2)c2ccccc2)O1`, the IC50 in assay [1] is 9.5 µM; in assay [2] it was 8 µM; in [3], greater than 10 µM; in assay [4] it was greater than 10 µM; in assay [5], greater than 100 µM; in assay [6], greater than 100 µM. Also, the half-inhibitory concentration (IC50) was greater than 10 µM in assay [7], 5.2 µM in [8], 7.5 µM in [9] and 5.5 µM in assay [10].
On to `CC(=O)O[C@@H]([C@@H]1CC=CC(=O)O1)[C@H](O[C@@H](c1ccccc1)[C@@H](O)[C@@H]1CC=CC(=O)O1)c1ccccc1`, for which the IC50 in [1] was 4.6 µM; in assay [2], 4.1 µM; in assay [3] it was 7 µM; in [4], greater than 10 µM; in assay [5], greater than 100 µM; in [6] it was greater than 100 µM. Besides, the IC50 is 6.4 µM in assay [7], 2.6 µM in assay [8], 2.2 µM in assay [9] and 4.1 µM in assay [10].
